Reference: ChEMBL document CHEMBL4130356, “Design, synthesis and 2D QSAR study of novel pyridine and quinolone hydrazone derivatives as potential antimicrobial and antitubercular agents” (Eur J Med Chem, 2017)
≈ marks a conversion by molar mass, not a printed value. Calls of active or inactive are those of the source. The rule behind the calls is not given here.

How the values were obtained:
[1] = system: Escherichia coli; assay: Antimicrobial activity against Escherichia coli RCMB 010052 after 24 hrs by serial dilution method; format: functional; conditions: RCMB 010052, 24 h
In short: (§1)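 Serial twofold dilution in microtiter plates starting from a 100 mmol stock in DMSO; final concentrations 125 down to 0.12 […]. Incubated at 37°C and read on a microplate reader after 24 h. Ciprofloxacin was the reference. Run in triplicate, with the average taken. MIC was the lowest concentration inhibiting growth.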

[2] = system: Streptococcus pneumoniae; assay: Antimicrobial activity against Streptococcus pneumoniae RCMB 010010 after 24 hrs by serial dilution method; format: functional; conditions: RCMB 010010, 24 h; in short: as §1
[3] = system: Candida albicans; assay: Antimicrobial activity against Candida albicans RCMB 05036 assessed as diameter of zone inhibition at 100 ug/ml after 48 hrs by agar well diffusion assay; format: functional; conditions: for zone of inhibition at 100 µg/mL: RCMB 05036, 48 h, read-out: DIZ
In short: (§2)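 Agar well diffusion on malt agar plates seeded with the fungus, using 1 cm wells. Plates were held at 4°C for 1 h for diffusion, then incubated at 28°C. Inhibition zone diameters were measured at 48 h. Amphotericin B was the positive control. Run in triplicate, with the mean zone reported.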

[4] = system: Pseudomonas aeruginosa; conditions: RCMB 010043
[5] = system: Streptococcus pneumoniae; assay: Antimicrobial activity against Streptococcus pneumoniae RCMB 010010 assessed as diameter of zone inhibition at 100 ug/ml after 24 hrs by agar well diffusion assay; format: functional; conditions: RCMB 010010, 24 h, read-out: DIZ
In short: (§3)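 Agar well diffusion on nutrient agar plates seeded with the bacterium, using 1 cm wells. Plates were held at 4°C for 1 h for diffusion, then incubated at 37°C. Inhibition zone diameters were measured at 24 h. Ciprofloxacin was the positive control. Run in triplicate, with the mean zone reported.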

[6] = system: Pseudomonas aeruginosa; conditions: RCMB 010043, 100 ug/ml
[7] = system: WI-38; assay: Cytotoxicity against human WI38 cells assessed as reduction in cell viability after 24 hrs by crystal violet staining-based colorimetric method; conditions: WI-38, 24 h
In short: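 WI-38 cells were grown in DMEM with 10% FBS at 37°C and 5% CO2, then seeded at 1×10^4 cells/well. Serial twofold dilutions were added, three wells per concentration. Viability was read by crystal violet stain, solubilised in 30% acetic acid, at 490 nm. Run in triplicate. IC50 was estimated from dose-response plots.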

[8] = system: Aspergillus fumigatus; assay: Antimicrobial activity against Aspergillus fumigatus RCMB 02568 after 48 hrs by serial dilution method; format: functional; conditions: RCMB 02568, 48 h
In short: as §1, with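 “28°C” for “37°C”, “48” for “24”, “Amphotericin B” for “Ciprofloxacin”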

[9] = system: Candida albicans; assay: Antimicrobial activity against Candida albicans RCMB 05036 after 48 hrs by serial dilution method; format: functional; conditions: RCMB 05036, 48 h
In short: as §1, with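 “28°C” for “37°C”, “48” for “24”, “Amphotericin B” for “Ciprofloxacin”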

[10] = system: Escherichia coli; assay: Antimicrobial activity against Escherichia coli RCMB 010052 assessed as diameter of zone inhibition at 100 ug/ml after 24 hrs by agar well diffusion assay; format: functional; conditions: for zone of inhibition at 100 µg/mL: RCMB 010052, 24 h, read-out: DIZ; in short: as §3
[11] = Selectivity index, ratio of IC50 for human WI38 cells to MIC for Mycobacterium tuberculosis RCMB 010126 clinical isolate; format: toxicity; conditions: read-out: Selectivity Index
In short: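 WI-38 human lung fibroblasts grown in DMEM with 10% FBS at 37°C and 5% CO2, seeded at 1×10^4 cells/well, and exposed to serial two-fold dilutions in triplicate. Viability read by crystal violet stain at 490 nm. IC50 taken from dose-response plots. Ratio uses this IC50 against the MABA MIC for M. tuberculosis.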

[12] = system: Mycobacterium tuberculosis; assay: Antimycobacterial activity against Mycobacterium tuberculosis RCMB 010126 clinical isolate after 7 days by MABA; format: functional
In short: (§4)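 Inoculum from fresh LJ culture resuspended in 7H9-S broth with casitone, glycerol and OADC, adjusted to McFarland No. 1 and diluted 1:20. Serial two-fold compound dilutions in 7H9-S; isoniazid reference. Incubated 7 days at 37°C in air, then Alamar blue added and incubated overnight. Percent inhibition = 1 − (test well/growth-control mean) × 100; MIC = lowest concentration preventing blue-to-pink change.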

[13] = system: Aspergillus fumigatus; assay: Antimicrobial activity against Aspergillus fumigatus RCMB 02568 assessed as diameter of zone inhibition at 100 ug/ml after 48 hrs by agar well diffusion assay; format: functional; conditions: for zone of inhibition at 100 µg/mL: RCMB 02568, 48 h, read-out: DIZ; in short: as §2
[14] = system: Staphylococcus aureus; assay: Antimicrobial activity against Staphylococcus aureus RCMB 010028 assessed as diameter of zone inhibition at 100 ug/ml after 24 hrs by agar well diffusion assay; format: functional; conditions: RCMB 010028, 24 h, read-out: DIZ; in short: as §3
[15] = system: Mycobacterium tuberculosis; assay: Antimycobacterial activity against Mycobacterium tuberculosis RCMB 010126 clinical isolate assessed as inhibition zone after 7 days by MABA; format: functional; in short: as §4
[16] = system: Staphylococcus aureus; assay: Antimicrobial activity against Staphylococcus aureus RCMB 010028 after 24 hrs by serial dilution method; format: functional; conditions: RCMB 010028, 24 h; in short: as §1
[17] = system: Escherichia coli; assay: Potency index, ratio of ciprofloxacin MIC to test compound MIC for Escherichia coli RCMB 010052; format: functional
[18] = Mycobacterium tuberculosis, RCMB 010126, 168 h

Row | Structure (SMILES) | MIC [1] [mg/L] | MIC [2] [mg/L] | zone of inhibition at 100 µg/mL [3] [mm] | MIC [4] | zone of inhibition at 100 µg/mL [5] [mm] | DIZ [6] | IC50 [7] [mg/L] | MIC [8] [mg/L] | MIC [9] [mg/L] | zone of inhibition at 100 µg/mL [10] [mm] | selectivity ratio [11] | MIC [12, 18] [mg/L] | zone of inhibition at 100 µg/mL [13] [mm] | zone of inhibition at 100 µg/mL [14] [mm] | inhibition zone (IZ) [15] | MIC [16] [mg/L] | further results
1 | Cc1nc(-c2ccc(Cl)cc2)ccc1C(=O)N/N=C/c1ccc(O)cc1 | 3.9 (≈ 10.7 µM) | 3.9 (≈ 10.7 µM) | 17.3 | inactive | 20.3 | inactive | 500 (≈ 1370 µM) | 3.9 (≈ 10.7 µM) | 15.6 (≈ 42.7 µM) | 19.2 | 160 | 3.12 (≈ 8.53 µM) | 19.3 | 18.3 | 53.21 mm | 7.81 (≈ 21.3 µM) | 
2 | COc1ccc(/C=N/NC(=O)c2ccc(-c3ccc(Cl)cc3)nc2C)cc1 | 1.95 (≈ 5.13 µM) | 1.95 (≈ 5.13 µM) | 19.2 | inactive | 21.3 | inactive | 500 (≈ 1320 µM) | 1.95 (≈ 5.13 µM) | 3.9 (≈ 10.3 µM) | 20.9 | 641 | 0.78 (≈ 2.05 µM) | 20.9 | 20.1 | 70.34 mm | 3.9 (≈ 10.3 µM) | 
3 | COc1ccc(/C=N/NC(=O)c2ccc(-c3cccc(Cl)c3)nc2C)cc1OC | 1.95 (≈ 4.76 µM) | 3.9 (≈ 9.52 µM) | 17.2 | inactive | 19.6 | inactive | 168 (≈ 410 µM) | 3.9 (≈ 9.52 µM) | 15.6 (≈ 38.1 µM) | 21.6 | 215 | 0.78 (≈ 1.9 µM) | 19.3 | 17.9 | 73.58 mm | 7.81 (≈ 19.1 µM) | -logMIC [12]: 0.1079
4 | Cc1ccc(/C=N/NC(=O)c2ccc(-c3cccc(Cl)c3)nc2C)cc1 |  |  |  |  | 13.6 | inactive | 500 (≈ 1370 µM) |  |  |  | 321 | 1.56 (≈ 4.29 µM) |  | 12.6 | 61.24 mm |  | diameter of the inhibition zone (DIZ) [3]: inactive; diameter of the inhibition zone (DIZ) [10]: inactive; diameter of the inhibition zone (DIZ) [13]: inactive
5 | COc1ccc(/C=N/NC(=O)c2ccc(-c3cccc(Cl)c3)nc2C)cc1 | 3.9 (≈ 10.3 µM) | 3.9 (≈ 10.3 µM) | 18.2 | inactive | 20.9 | inactive | 500 (≈ 1320 µM) | 1.95 (≈ 5.13 µM) | 7.81 (≈ 20.6 µM) | 20.3 | 321 | 1.56 (≈ 4.11 µM) | 20.6 | 19.6 | 60.42 mm | 3.9 (≈ 10.3 µM) | 
6 | O=C(N/N=C/c1ccc(Cl)cc1Cl)c1c[nH]c2cc(Cl)ccc2c1=O | 0.49 (≈ 1.24 µM) | 0.98 (≈ 2.48 µM) | 19.6 | inactive | 22.1 | inactive |  | 3.9 (≈ 9.88 µM) | 3.9 (≈ 9.88 µM) | 24.3 |  |  | 20.3 | 20.6 | inactive | 1.95 (≈ 4.94 µM) | MIC [12]: inactive; Ratio [17]: 2
